Each structure is given as a SMILES string. The source made the active and inactive calls.

The target of data set [1] is T1, Lysosomal acid lipase/cholesteryl ester hydrolase (Homo sapiens, UniProt P38571).
T1 sequence (P38571 whole entry): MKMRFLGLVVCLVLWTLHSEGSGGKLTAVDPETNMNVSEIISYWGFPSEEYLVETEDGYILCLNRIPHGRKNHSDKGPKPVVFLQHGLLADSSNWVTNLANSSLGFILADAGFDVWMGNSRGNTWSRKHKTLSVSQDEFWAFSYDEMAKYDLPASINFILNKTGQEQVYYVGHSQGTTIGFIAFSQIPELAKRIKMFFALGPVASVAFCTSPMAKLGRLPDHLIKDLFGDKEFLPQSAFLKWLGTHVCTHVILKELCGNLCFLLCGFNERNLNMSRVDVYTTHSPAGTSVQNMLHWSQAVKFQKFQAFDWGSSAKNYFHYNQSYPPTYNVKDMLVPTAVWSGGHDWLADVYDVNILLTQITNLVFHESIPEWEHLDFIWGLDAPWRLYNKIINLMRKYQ
In words: Inhibition of human LAL after 30 mins by fluorescence assay. The method, boiled down:
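Purified recombinant human LAL (1 mU/ml final) with threefold serial compound dilutions in 200 mM sodium acetate pH 5.5, 0.02% Tween-20, 30 min at 37 °C. 125 μM (final) 4-methylumbelliferyl oleate in Triton X-100 added; fluorescence (ex 355/em 450) read after 1 h at 37 °C. IC50 from rectangular-hyperbola fit of normalized activity; mean ± SEM of 3 independent experiments.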

The target in data set [2] is T2, Lysosomal acid lipase/cholesteryl ester hydrolase (Homo sapiens) (UniProt P38571).
T2 sequence (whole entry): T1 sequence (P38571 whole entry)
The data set is described as follows: Competitive inhibition of human LAL preincubated for 30 mins by Lineweaver-Burke plot analysis. The method, boiled down: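 Purified recombinant human LAL pre-incubated with inhibitor 30 min at 37 °C; reaction started with 4-methylumbelliferyl oleate at various concentrations, monitored 45 min. Concentrations are final. Lineweaver-Burk plots fitted by linear regression; two independent experiments, 6–8 wells per treated condition.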

Data set [3] addresses T2, Lysosomal acid lipase/cholesteryl ester hydrolase (Homo sapiens). In words: Inhibition of human LAL at 833 nM by fluorescence assay. Conditions: TDE = time-dependent effect. The method, boiled down: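 Purified human LAL pre-incubated with compound at 833 nM for varying times at 37 °C (500 nM final in assay). Reaction started with 125 μM (final) 4-methylumbelliferyl oleate, followed 30 min at 37 °C. Normalized to DMSO control; mean ± SEM of 2 experiments, 12 wells per condition.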

For data set [4] the target is unchanged. In words: Inhibition of human LAL assessed as enzyme decarbamoylation rate constant at 10 uM after 30 mins by fluorescence assay. The method in brief: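 Purified human LAL carbamoylated with 10 μM compound for 30 min, then diluted 250× to 40 nM with 125 μM 4-methylumbelliferyl oleate. Run at 37 °C, pH 5.5 acetate buffer with Tween and Triton X-100; fluorescence read every 10 min for 2 h. k3 from linear regression of ln(fraction inhibited) vs time; mean ± SEM of 4 experiments.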

For data set [5] the target is unchanged. In words: Inhibition of LAL in human GM05659 cell lysate assessed as reduction in lysosomal storage organelle cholesterol level at 0.1 to 10 uM after 4 days by bicinchoninic acid assay. The method in brief: (§1)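 Human fibroblasts in MEM with 10% FBS, exposed to compound 3–4 days (withdrawal variant: 3 days treatment, then 1 day compound-free). Cells PBS-washed, rinsed in 150 mM sodium acetate pH 5.5, lysed in 1% Triton X-100 for 30 min at 37 °C. 1 mM (final) 4-methylumbelliferyl oleate added; fluorescence activity normalized to protein by bicinchoninic acid assay.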

Data set [6] can be described thus: Cytotoxicity against human GM05659 cells at 10 uM. Format: cell-based.
Data set [7] can be described thus: Cytotoxicity against human GM03123 cells at 10 uM. Format: cell-based.
For data set [8], the target named is T2, Lysosomal acid lipase/cholesteryl ester hydrolase (Homo sapiens). The data set is described as follows: Inhibition of human LAL at 10 uM after 30 mins by fluorescence assay.
Data set [9] has the same target. The data set is described as follows: Inhibition of LAL in human GM05659 cell lysate assessed as reduction in lysosomal storage organelle cholesterol level at 0.1 to 10 uM treated for 3 days measured after 1 day of compound withdrawal by bicinchoninic acid assay. The method, boiled down: as §1
The target is the same in data set [10]. In words: Inhibition of LAL in intact human GM03123 cells assessed as reduction in lysosomal storage organelle cholesterol level at 10 uM after 3 days by filipin LSO assay. Format: cell-based. The method in brief: (§2)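 Fibroblasts in MEM with 10% FBS treated 3 days, stained with filipin or LipidTOX green, imaged by automated fluorescence microscopy. After background correction, integrated thresholded fluorescence within lysosomal storage organelles was normalized to total cell area defined by low-threshold filipin signal.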

The target is the same in data set [11]. In words: Inhibition of LAL in intact human GM05659 cells assessed as increase in neutral lipid accumulation in lysosomal storage organelle at 10 uM after 3 days by lipidTox green staining-based fluorescence microscopy. Format: cell-based. The method, boiled down: as §2

Usually IC50 stands for the midpoint of a concentration-inhibition curve. Higher therefore signals lower potency. The molecule `O=C(Oc1nsnc1N1CCCCC1)N1CCOCC1` displayed an IC50 in data set [1] of 68 nM. In addition, the inhibition entry in data set [2] and in [5] was “Active” each time. In addition, in [3], the inhibition entry was “tde”. Besides, the Activity is 0.003 min⁻¹ in data set [4], “Non-toxic” in data set [6] and “Non-toxic” in data set [7].
Consider `CCOC(=O)Cc1nsnc1N1CCOCC1`, for which, in [8], the inhibition entry was “inactive”. For the same molecule, the Activity result in data set [6] and in data set [7] was “Non-toxic” in each case.
As to `CC(C)(C)OC(=O)Cc1nsnc1N1CCOCC1`, in [8], the inhibition entry is “inactive”. Moreover, the Activity result in [6] and in data set [7] was “Non-toxic” in each case.
On to `O=C(Oc1nsnc1N1CCCCCC1)N1CCOCC1`, for which the IC50 in [1] turned out to be 189 nM. For the same molecule, the inhibition result in data set [3] was “tde”. Further, the Activity was 0.0042 min⁻¹ in [4], “Non-toxic” in data set [6] and “Non-toxic” in data set [7]. The inhibition entry in [5] was “Active”.
In turn, `O=C(Oc1nsnc1N1CCCCCC1)N1CCCCC1` returned an IC50 in data set [1] of 300 nM. In addition, the inhibition entry in [3] was “tde”. The Activity in [4] is 0.0013 min⁻¹; in [6] it was “Non-toxic”; in [7], “Non-toxic”. Besides, the inhibition result in data set [5] and in data set [9] was “Active” each time.
Turning to `COC(N)=O`, the inhibition entry in data set [8] was “inactive”.
`O=C(Oc1nsnc1N1CCCCC1)N1CCCCC1` displayed an IC50 in [1] of 152 nM. Moreover, the inhibition result in data set [3] is “tde”. Besides, the results for the Activity in data set [4], in data set [6] and in [7] were 0.001 min⁻¹, “Non-toxic” and “Non-toxic”, respectively. Further, the inhibition entry in data set [5], in data set [9], in data set [10] and in data set [11] was “Active” in each case.
As for `Oc1nsnc1N1CCCCC1`, the inhibition entry in [8] was “inactive”. In addition, the Activity entry in [6] and in data set [7] was “Non-toxic” throughout.
For `COC(=O)C(CCc1ccccc1)c1nsnc1N1CCOCC1` (racemic), the inhibition entry in [8] is “inactive”. For the same molecule, the Activity entry in [6] and in data set [7] was “Non-toxic” in each case.
Take `CNC(=O)Oc1ccc2c(c1)[C@]1(C)CCN(C)[C@@H]1N2C`: the inhibition entry in data set [8] was “inactive”.
Regarding `O=C(Cc1nsnc1N1CCOCC1)N1CCOCC1`, the inhibition result in [8] was “inactive”. Also, the Activity entry in data set [6] and in data set [7] was “Non-toxic” in each case.
In [1], `O=C(Oc1nsnc1N1CCCC1)N1CCOCC1` showed an IC50 of 473 nM. Moreover, the inhibition result in data set [3] is “tde”. The Activity was 0.0037 min⁻¹ in [4], “Non-toxic” in [6] and “Non-toxic” in [7]. The inhibition entry in [5] was “Active”.
As to `COc1ccccc1OCC(CO)OC(N)=O` (stereo not given), in data set [8], the inhibition entry is “inactive”.
Regarding `O=C(Oc1nsnc1N1CCOCC1)N1CCCCC1`, in [1], the IC50 is 424 nM. Besides, in data set [3], the inhibition entry is “tde”. Also, the Activity is 0.0016 min⁻¹ in data set [4], “Non-toxic” in data set [6] and “Non-toxic” in data set [7]. Moreover, the inhibition entry in [5] is “Active”.
With `CC(C)(C)C(=O)Cc1nsnc1N1CCOCC1`, the inhibition entry in data set [8] is “inactive”. The Activity entry in [6] and in data set [7] was “Non-toxic” in each case.
For the molecule `COC(=O)C(C)(C)c1nsnc1N1CCOCC1`, the inhibition result in data set [8] is “inactive”. For the same molecule, the Activity result in data set [6] and in data set [7] was “Non-toxic” each time.
As to `CN1CCC(OC(=O)Nc2ccc(F)cc2)CC1`, the inhibition entry in [8] was “inactive”.
For the molecule `O=C(Cc1nsnc1N1CCOCC1)c1ccccc1`, in [8], the inhibition entry is “inactive”. For the same molecule, the Activity result in data set [6] and in data set [7] was “Non-toxic” in each case.
Consider `Oc1nsnc1N1CCCCCC1`, for which the inhibition result in data set [8] was “inactive”. Also, the Activity entry in data set [6] and in data set [7] was “Non-toxic” in each case.
As for `CC(C)(C)OC(=O)Cc1nsnc1N1CCCCC1`, the Activity result in data set [6] and in data set [7] was “Non-toxic” each time.
For the molecule `O=C(Cc1nsnc1N1CCCCC1)N1CCOCC1`, in data set [8], the inhibition entry was “inactive”. The Activity result in data set [6] and in data set [7] was “Non-toxic” throughout.
Consider `Oc1nsnc1N1CCOCC1`, for which the inhibition entry in data set [8] is “inactive”. Moreover, the Activity entry in [6] and in [7] was “Non-toxic” throughout.
`O=C(Oc1nsnc1N1CCOCC1)N1CCOCC1`: the IC50 in [1] worked out at 492 nM. In addition, in data set [3], the inhibition entry is “tde”. Also, the values for the Activity in data set [4], in data set [6] and in data set [7] were 0.0043 min⁻¹, “Non-toxic” and “Non-toxic”, respectively. For the same molecule, the inhibition entry in data set [5] is “Active”. For the same molecule, the inhibition entry in data set [10] and in [11] was “inactive” each time.
With `COC(=O)C(C)c1nsnc1N1CCOCC1` (racemic), in data set [8], the inhibition entry is “Active”. The Activity entry in [6] and in [7] was “Non-toxic” each time.
For the molecule `NCCCCCCNC(=O)OCc1ccccc1`, the inhibition result in data set [8] is “inactive”.
In [1], `O=C(Oc1nsnc1N1CCCC1)N1CCCCC1` registered an IC50 of 496 nM. Besides, the Activity in data set [4] is 0.0007 min⁻¹; in data set [6] it was “Non-toxic”; in data set [7], “Non-toxic”. For the same molecule, the inhibition result in data set [5] and in data set [9] was “Active” in each case.
With `Oc1nsnc1N1CCCC1`, the inhibition entry in data set [8] is “inactive”. Besides, the Activity result in data set [6] and in [7] was “Non-toxic” each time.
On to `CC(C(=O)c1ccccc1)c1nsnc1N1CCOCC1` (racemic), for which, in data set [8], the inhibition result was “inactive”. For the same molecule, the Activity result in data set [6] and in [7] was “Non-toxic” each time.
With `CN(C)C(=O)Oc1cccc([N+](C)(C)C)c1`, in [8], the inhibition result was “inactive”.

The values are drawn from ChEMBL document CHEMBL1155456, “Thiadiazole carbamates: potent inhibitors of lysosomal acid lipase and potential Niemann-Pick type C disease therapeutics” (J Med Chem, 2010).
